From ChEMBL document CHEMBL3758162, “Synthesis, biological characterization and molecular modeling insights of spirochromanes as potent HDAC inhibitors” (Eur J Med Chem, 2016) come the findings set out here.

Where only a bound is given, the exact number is not on record here.

A short description of series [1]: Antiproliferative activity against human HCT116 cells assessed as cell viability after 72 hrs by CellTitre-Glo luminescent assay. The class given is functional, cell-based, HCT-116. The note with it: Homo sapiens, HCT-116, 72 h.
In a further series the target is T1, CYP1A2 (Homo sapiens, UniProt P05177).
T1 sequence (P05177 whole entry): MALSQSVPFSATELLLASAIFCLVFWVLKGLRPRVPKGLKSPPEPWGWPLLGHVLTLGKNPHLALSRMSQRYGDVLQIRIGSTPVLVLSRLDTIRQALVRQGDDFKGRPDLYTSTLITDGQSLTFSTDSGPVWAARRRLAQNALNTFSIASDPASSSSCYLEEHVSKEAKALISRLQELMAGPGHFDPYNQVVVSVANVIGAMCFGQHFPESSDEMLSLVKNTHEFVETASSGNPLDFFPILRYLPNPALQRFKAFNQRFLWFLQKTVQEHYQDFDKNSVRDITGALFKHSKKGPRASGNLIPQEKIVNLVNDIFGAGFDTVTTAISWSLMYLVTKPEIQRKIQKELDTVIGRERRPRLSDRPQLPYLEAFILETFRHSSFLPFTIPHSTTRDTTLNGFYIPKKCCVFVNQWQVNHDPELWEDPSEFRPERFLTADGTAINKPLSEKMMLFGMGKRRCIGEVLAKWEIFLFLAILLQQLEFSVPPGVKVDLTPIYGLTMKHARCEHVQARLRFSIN
The experiment in a line: Inhibition of human CYP1A2 using 3-cyano-7-ethoxycoumarin as substrate at 10 uM after 15 mins by fluorimetric analysis. The series is classed as ADME. The settings on record: probe 3-cyano-7-ethoxycoumarin. Summed up:
(§1)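 Test compounds at 10 µM in potassium phosphate buffer pH 7.4 with NADPH regenerating system (final 1.3 mM NADP⁺, 3.3 mM glucose 6-phosphate, 0.4 U/ml G6PDH); reaction started at 37 °C by adding Supersomes isoenzyme plus substrate. Enzyme and substrate amounts: CYP1A2 0.5 pmol, 5 µM CEC; CYP2C19 0.5 pmol, 25 µM CEC; CYP3A4 1 pmol, 50 µM BFC; CYP2D6 1.5 pmol, 1.5 µM AMMC. Stopped with acetonitrile/Tris base; fluorescence read; % inhibition versus enzyme without inhibitor; n≥2, mean.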

For a further series, the target named is CYP2D6 (Homo sapiens, UniProt P10635). Briefly: Inhibition of human CYP2D6 using 3-[2-(N,N-diethyl-N-methylamino)ethyl]-7-methoxy-4-methylcoumarin as substrate at 10 uM after 30 mins by fluorimetric analysis. The class given is ADME. Summed up:
as §1

The nature of series [2]: (§2) Metabolic stability in human liver microsomes assessed as compound remaining at 1 uM preincubated for 10 mins measured after 30 mins by LC-MS/MS analysis. The settings on record: liver microsomes, read-out: Stability. The class given is ADME. A digest of the protocol:
(§3)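 Compound at 1 µM pre-incubated 10 min at 37 °C in potassium phosphate buffer pH 7.4 with 0.5 mg/mL mouse or human hepatic microsomes. Parent quantified by LC-MS/MS (ESI+, MRM, verapamil internal standard). % remaining = peak area at 30 min / area at 0 min × 100; n≥2, mean.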

The target in a further series is CYP2C19 (Homo sapiens, UniProt P33261). Briefly: Inhibition of human CYP2C19 using 3-cyano-7-ethoxycoumarin as substrate at 10 uM after 30 mins by fluorimetric analysis. The settings on record: probe 3-cyano-7-ethoxycoumarin. The class given is ADME. A digest of the protocol:
as §1

The next series has as its target Histone deacetylase. Briefly: Inhibition of HDAC in human HeLa cells nuclear extract using Fluor de lys as substrate after 15 mins by fluorometric analysis. The class given is cell-based.
The next series deals with A549. Briefly: Antiproliferative activity against human A549 cells assessed as cell viability after 72 hrs by CellTitre-Glo luminescent assay. The class given is functional, cell-based. The settings on record: Homo sapiens, A549, 72 h.
The target of the next series is CYP3A4 (Homo sapiens, UniProt P08684). The experiment in a line: Inhibition of human CYP3A4 using 7-benzyloxy-4-(trifluoromethyl)-coumarin as substrate at 10 uM after 30 mins by fluorimetric analysis. The class given is ADME. The settings on record: probe 7-benzyloxy-4-(trifluoromethyl)-coumarin. A digest of the protocol:
as §1

Series [3] is described as follows: Metabolic stability in mouse liver microsomes assessed as compound remaining at 1 uM preincubated for 10 mins measured after 30 mins by LC-MS/MS analysis. The class given is ADME. The settings on record: liver microsomes, read-out: Stability. A digest of the protocol:
as §3
(Liver microsomes are a subcellular fraction often used to study metabolism.)

The nature of series [4]: Solubility of the compound at pH 4.5. The series is classed as physicochemical. The note with it: buffer.
In a further series the test system is K562. Briefly: Antiproliferative activity against human K562 cells assessed as cell viability after 72 hrs by CellTitre-Glo luminescent assay. The class given is functional, cell-based.
A further series concerns Liver microsome. Described as §2. The series is classed as ADME. The settings on record: microsomes, 0.5 h, 1 µM. A digest of the protocol: as §3
In series [5] the target is T2, Protein deacetylase HDAC6 (Homo sapiens, UniProt Q9UBN7).
T2 sequence (Q9UBN7 whole entry): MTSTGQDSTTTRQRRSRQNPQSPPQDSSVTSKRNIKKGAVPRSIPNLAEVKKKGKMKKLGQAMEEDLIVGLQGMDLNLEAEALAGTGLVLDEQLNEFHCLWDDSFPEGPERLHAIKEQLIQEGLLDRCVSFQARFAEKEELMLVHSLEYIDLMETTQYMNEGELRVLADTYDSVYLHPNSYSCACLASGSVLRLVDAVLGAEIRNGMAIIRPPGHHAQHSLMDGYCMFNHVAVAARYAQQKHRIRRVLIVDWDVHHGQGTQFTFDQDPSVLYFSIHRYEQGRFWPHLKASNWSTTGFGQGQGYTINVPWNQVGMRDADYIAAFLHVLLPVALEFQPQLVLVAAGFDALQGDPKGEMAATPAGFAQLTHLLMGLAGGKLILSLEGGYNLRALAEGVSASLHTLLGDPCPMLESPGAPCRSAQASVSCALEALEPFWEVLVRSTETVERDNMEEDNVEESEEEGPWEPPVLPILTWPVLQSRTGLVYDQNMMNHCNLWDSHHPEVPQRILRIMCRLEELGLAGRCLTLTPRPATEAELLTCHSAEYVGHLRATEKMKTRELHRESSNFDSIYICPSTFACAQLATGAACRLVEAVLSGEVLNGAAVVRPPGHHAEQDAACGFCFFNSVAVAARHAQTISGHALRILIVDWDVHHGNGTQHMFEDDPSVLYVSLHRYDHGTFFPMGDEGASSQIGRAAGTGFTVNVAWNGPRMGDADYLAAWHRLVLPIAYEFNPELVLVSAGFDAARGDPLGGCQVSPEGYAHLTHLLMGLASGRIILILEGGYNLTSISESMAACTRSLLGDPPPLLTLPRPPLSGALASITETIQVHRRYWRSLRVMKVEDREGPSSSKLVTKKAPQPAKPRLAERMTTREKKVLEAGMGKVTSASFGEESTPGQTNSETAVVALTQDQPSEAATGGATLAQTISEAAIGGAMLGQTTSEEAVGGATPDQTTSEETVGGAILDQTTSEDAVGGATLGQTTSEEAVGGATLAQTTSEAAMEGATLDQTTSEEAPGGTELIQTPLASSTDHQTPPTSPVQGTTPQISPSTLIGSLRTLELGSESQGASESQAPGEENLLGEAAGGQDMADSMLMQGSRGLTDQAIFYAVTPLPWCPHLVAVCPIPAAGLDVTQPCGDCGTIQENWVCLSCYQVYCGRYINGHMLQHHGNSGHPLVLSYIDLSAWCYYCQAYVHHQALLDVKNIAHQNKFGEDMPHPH
Briefly: Inhibition of HDAC6 (unknown origin).

In the next series the target is Histone deacetylase 3 (Homo sapiens, UniProt O15379). Briefly: Inhibition of HDAC3 (unknown origin).
Chain of Histone deacetylase 3 (O15379 whole entry): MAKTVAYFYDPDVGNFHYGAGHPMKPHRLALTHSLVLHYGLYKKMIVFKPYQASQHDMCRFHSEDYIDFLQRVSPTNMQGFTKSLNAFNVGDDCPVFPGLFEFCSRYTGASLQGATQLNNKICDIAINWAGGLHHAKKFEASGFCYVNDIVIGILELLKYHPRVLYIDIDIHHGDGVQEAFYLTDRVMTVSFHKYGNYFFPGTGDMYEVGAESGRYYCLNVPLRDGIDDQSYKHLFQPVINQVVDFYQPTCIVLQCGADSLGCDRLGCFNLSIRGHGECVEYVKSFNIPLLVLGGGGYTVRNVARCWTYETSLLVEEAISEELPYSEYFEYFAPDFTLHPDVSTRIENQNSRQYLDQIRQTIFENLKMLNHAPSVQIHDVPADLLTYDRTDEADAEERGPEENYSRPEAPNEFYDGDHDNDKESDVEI
The next series addresses Histone deacetylase 2 (Homo sapiens, UniProt Q92769). Briefly: Inhibition of HDAC2 (unknown origin).

As a reminder, the IC50 is the concentration that gives 50% inhibition. One may read the inhibition as the share of the control response that was lost under treatment. What is called solubility is the concentration that dissolves in the medium under given conditions. Low values mean little dissolved substance, high ones much dissolved substance.

Chain of CYP3A4 (P08684 whole entry): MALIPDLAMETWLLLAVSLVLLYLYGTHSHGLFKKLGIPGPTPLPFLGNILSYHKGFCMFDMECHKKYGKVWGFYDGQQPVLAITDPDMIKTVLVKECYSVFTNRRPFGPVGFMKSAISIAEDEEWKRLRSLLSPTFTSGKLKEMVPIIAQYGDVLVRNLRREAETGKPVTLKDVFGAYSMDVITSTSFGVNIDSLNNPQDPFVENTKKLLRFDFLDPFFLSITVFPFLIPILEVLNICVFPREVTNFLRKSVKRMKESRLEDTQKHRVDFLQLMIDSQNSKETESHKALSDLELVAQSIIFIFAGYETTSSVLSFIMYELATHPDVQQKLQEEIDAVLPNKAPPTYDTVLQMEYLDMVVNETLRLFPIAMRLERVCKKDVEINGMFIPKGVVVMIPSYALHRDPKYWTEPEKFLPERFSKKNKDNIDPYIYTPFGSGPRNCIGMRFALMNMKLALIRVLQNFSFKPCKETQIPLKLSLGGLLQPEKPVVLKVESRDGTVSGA
Chain of CYP2D6 (P10635 whole entry): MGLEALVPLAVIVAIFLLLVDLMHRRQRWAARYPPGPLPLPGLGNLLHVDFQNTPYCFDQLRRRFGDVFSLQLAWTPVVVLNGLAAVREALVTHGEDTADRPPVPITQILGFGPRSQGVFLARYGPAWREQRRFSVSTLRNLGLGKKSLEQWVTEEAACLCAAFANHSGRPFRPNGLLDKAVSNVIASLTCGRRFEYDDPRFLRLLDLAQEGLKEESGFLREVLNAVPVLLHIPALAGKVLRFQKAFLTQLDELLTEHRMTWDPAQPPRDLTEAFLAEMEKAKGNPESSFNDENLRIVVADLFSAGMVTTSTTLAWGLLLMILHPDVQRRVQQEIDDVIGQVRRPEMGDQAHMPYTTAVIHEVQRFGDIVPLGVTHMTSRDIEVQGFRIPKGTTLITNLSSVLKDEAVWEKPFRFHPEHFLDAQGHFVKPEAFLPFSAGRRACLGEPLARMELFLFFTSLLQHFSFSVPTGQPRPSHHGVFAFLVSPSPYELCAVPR
Chain of CYP2C19 (P33261 whole entry): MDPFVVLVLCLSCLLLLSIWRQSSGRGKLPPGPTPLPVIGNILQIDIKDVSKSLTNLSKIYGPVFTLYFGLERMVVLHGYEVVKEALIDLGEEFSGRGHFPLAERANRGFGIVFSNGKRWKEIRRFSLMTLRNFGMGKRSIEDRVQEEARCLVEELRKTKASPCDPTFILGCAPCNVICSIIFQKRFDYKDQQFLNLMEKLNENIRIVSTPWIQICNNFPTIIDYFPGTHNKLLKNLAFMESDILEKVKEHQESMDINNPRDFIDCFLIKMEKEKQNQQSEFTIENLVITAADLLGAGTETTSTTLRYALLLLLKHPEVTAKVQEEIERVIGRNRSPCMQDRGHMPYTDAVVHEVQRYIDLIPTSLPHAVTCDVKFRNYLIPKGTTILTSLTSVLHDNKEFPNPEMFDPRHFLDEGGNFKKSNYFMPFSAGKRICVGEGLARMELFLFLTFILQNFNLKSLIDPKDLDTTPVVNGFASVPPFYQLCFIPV
Chain of Histone deacetylase 2 (Q92769 whole entry): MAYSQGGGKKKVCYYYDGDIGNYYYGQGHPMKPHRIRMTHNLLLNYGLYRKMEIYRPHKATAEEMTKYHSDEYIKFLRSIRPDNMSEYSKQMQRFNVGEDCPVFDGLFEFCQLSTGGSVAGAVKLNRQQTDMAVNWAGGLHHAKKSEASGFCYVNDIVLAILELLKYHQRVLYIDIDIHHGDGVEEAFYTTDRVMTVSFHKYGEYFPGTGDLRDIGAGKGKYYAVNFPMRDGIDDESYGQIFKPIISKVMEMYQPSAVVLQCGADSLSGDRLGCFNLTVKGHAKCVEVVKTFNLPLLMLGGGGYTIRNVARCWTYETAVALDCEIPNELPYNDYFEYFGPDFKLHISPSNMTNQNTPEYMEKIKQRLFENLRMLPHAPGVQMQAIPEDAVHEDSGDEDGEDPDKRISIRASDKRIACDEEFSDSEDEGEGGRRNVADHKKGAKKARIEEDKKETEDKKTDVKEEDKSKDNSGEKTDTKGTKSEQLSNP

On to `O=C(/C=C/c1ccc2c(c1)C(=O)CC1(CN(Cc3ccccc3)C1)O2)NO`, for which the IC50 in [1] is 76 nM; against Histone deacetylase, 67 nM; with A549, 245 nM; with K562 (Homo sapiens, K562, 72 h), 175 nM. Besides, the inhibition at 0.25 h, 10 µM on CYP1A2 was 5%. Also, the inhibition at 0.5 h, 10 µM is 64% against CYP2D6, 40% at CYP2C19 and 53% against CYP3A4. Also, the remaining at 0.5 h, 1 µM in series [2] and in [3] was 44% throughout. This compound gave a solubility in [4] of more than 500 µM.
`Cn1cc(CN2CC3(CC(=O)c4cc(/C=C/C(=O)NO)ccc4O3)C2)c2ccccc21`: the 50% inhibitory concentration (IC50) was found to be 78 nM in series [1]; 62 nM against Histone deacetylase; 242 nM in the series on A549; 46 nM in the series on K562 (Homo sapiens, K562, 72 h). Also, at CYP1A2, the inhibition at 0.25 h, 10 µM turned out to be 8%. Besides, the inhibition at 0.5 h, 10 µM was found to be 74% on CYP2D6, 68% against CYP2C19 and 84% against CYP3A4. Moreover, the values for the remaining at 0.5 h, 1 µM in [2] and in series [3] were 51% and 27%, respectively. The compound also had a solubility in series [4] of more than 500 µM.
Consider `CN1CCCC2(CC(=O)c3cc(/C=C/C(=O)NO)ccc3O2)C1` (racemic), for which the IC50 is 63 nM in series [1]; 237 nM against Histone deacetylase; 103 nM in the series with A549; 56 nM in the series on K562 (Homo sapiens, K562, 72 h). The same compound showed an inhibition at 0.25 h, 10 µM against CYP1A2 of 5%. In addition, the inhibition at 0.5 h, 10 µM against CYP2D6 turned out to be 14%; against CYP2C19, 12%; on CYP3A4 it was 51%. Besides, the remaining at 0.5 h, 1 µM turned out to be 42% in series [2] and 72% in series [3]. In [4], the solubility is more than 500 µM.
Regarding `O=C(/C=C/c1ccc2c(c1)C(=O)CC1(CCCN(CCc3ccccc3)CC1)O2)NO` (racemic), the IC50 was determined as 62 nM in series [1]; 56 nM at Histone deacetylase; 184 nM in the series with A549; 188 nM in the series on K562 (Homo sapiens, K562, 72 h). This compound also gave an inhibition at 0.25 h, 10 µM at CYP1A2 of 5%. The inhibition at 0.5 h, 10 µM was 52% against CYP2D6, 81% on CYP2C19 and 41% on CYP3A4. The remaining at 0.5 h, 1 µM in [2] turned out to be 27%; in [3], 39%. The solubility in [4] was more than 500 µM.
Turning to `O=C(/C=C/c1ccc2c(c1)C(=O)CC1(CCN(Cc3ccccc3)C1)O2)NO` (racemic), the IC50 in series [1] was 72 nM; in series [5], 123 nM; against Histone deacetylase 3, 28 nM; on Histone deacetylase 2, 82 nM; on Histone deacetylase, 52 nM; with A549, 389 nM. For the same compound, in the series with K562 (k562), the half-inhibitory concentration (IC50) was 271 nM. This compound displayed an inhibition at 0.25 h, 10 µM on CYP1A2 of 5%. For the same compound, the results for the inhibition at 0.5 h, 10 µM on CYP2D6, on CYP2C19 and against CYP3A4 were 70%, 39% and 69%, respectively. The Stability in the series on Liver microsome came out at 24%. The remaining at 0.5 h, 1 µM in [3] turned out to be 27%. Also, the solubility in [4] is more than 500 µM.
